Assay outcomes as filed in PubChem BioAssay.
PfHsp90 yeast 2: reduces growth (ATP signal) of yeast expressing P. falciparum Hsp90 | inhibition, % at 9.4 µM | hit rate 0.32% among 310,000 | AID 504621 | S. cerevisiae expressing PfHsp90, BacTiter-Glo ATP, 48 h; yeast lacking PDR1 and PDR3 efflux regulators;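 active = every replicate shows inhibition above about 80%, whatever the replicate mean, limit read from the data; inconclusive = mean inhibition reaches the set limit but some replicate falls short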;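 also: 0% = DMSO neutral controls and 100% = 20 µM radicicol positive controls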
Cneo AK release: Cryptococcus neoformans lysis via adenylate kinase release; C. neoformans lysis, adenylate kinase release luminescence, 4 h; normalised: neutral wells 0, clomiphene wells 100; hit rate 0.2% among 360,000; AID 651654; lysis activity, % at 15 µM;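 active = mean lysis activity across replicates of at least 80%, whatever share of replicates individually reach that level; inactive = mean lysis activity below 80%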
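Material – log-phase Cryptococcus neoformans yeast cells · Input – 5 × 10^6 yeast cells/mL · Medium – fresh YPD growth medium · Doses – single compound concentration per well · Timing – static 4 h at 37 °C with compound, 1 h detection · Detection – adenylate kinase release luminescence · Read-out – signal increase indicating cell lysis · Control set – Clomiphene as positive lysis control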
AF4-AF9 inh: blocks AF4 peptide binding to human AF9; inhibition, % at 10 µM; hit rate 0.47% among 350,000; P42568; AlphaScreen, biotin-AF4 peptide binding to FLAG-AF9;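 active = every replicate reaching a set inhibition limit, whatever the replicate mean, cut at about 25% in these data; inconclusive = mean inhibition reaches that limit but some replicates miss it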;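 also: 0% = plate neutral control median and 100% = total signal loss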
Target sequence (P42568 whole entry, looked up): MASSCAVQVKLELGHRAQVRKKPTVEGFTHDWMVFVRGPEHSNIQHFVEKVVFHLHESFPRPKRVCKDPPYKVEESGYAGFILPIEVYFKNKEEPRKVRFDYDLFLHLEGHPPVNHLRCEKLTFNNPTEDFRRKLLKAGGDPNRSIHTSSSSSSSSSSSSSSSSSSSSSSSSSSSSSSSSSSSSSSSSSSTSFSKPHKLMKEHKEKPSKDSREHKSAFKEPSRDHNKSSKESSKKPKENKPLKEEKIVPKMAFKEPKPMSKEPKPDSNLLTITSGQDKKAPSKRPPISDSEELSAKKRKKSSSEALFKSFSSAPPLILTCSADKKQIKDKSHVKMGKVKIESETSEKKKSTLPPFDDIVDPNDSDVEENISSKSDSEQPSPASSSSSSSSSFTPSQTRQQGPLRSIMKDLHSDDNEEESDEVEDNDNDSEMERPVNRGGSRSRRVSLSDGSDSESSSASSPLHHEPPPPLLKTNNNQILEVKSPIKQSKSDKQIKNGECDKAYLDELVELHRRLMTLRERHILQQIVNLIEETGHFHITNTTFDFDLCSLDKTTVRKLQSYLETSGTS
S100A4 MyoIIA: blocks human S100A4 binding to myosin IIA peptide | P26447 | hit rate 0.14% among 360,000 | inhibition, % at 10.7 µM | AID 652163 | S100A4/TAMRA-MyoIIA peptide fluorescence polarization;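 active = mean inhibition of at least 70% across replicates, with every replicate also reaching that level; inconclusive = mean inhibition reaches 70% but some replicates fall short; inactive = mean inhibition below 70%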
Target sequence (P26447 whole entry, looked up): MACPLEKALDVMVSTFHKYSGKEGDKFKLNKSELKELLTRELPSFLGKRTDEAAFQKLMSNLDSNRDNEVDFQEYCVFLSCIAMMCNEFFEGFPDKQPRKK
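Assay system: human S100A4 monomer with TAMRA-labelled myosin IIA peptide / Buffer or medium: Calcium-containing HEPES buffer, pH 7.2 / Reagent: TAMRA-labelled myosin IIA heavy-chain peptide probe, 5 nM / Compound: one dose per compound / Timing: polarization read 5 min after assay mix addition, stable 5–60 min / Benchmarks: neutral control DMSO, positive control TFP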
rRNA inh HTS: inhibitors of bacterial rRNA selective over humanized ribosomes; E. coli WT GFP vs humanized-ribosome RFP mutants, fluorescence, 24 h; stronger effect = lower value; DMSO median 0, no signal -100; GFP signal change (wild-type ribosome), % (test concentration not listed); hit rate 1.6% among 350,000;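 active = significant combined selectivity score with lowered wild-type GFP, culture density cut under 30%, mutant RFP and density less affected; inactive = any of these conditions unmet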
DENV2 CPE rescue: inhibitors of DENV2 cytopathic effect; CPE inhibition, % at 9.99 µM; DENV2-infected cells, cytopathic effect rescue, plate reader; hit rate 1.7% among 350,000; AID 651640; in the data active = CPE inhibition above about 20%, passing the limit was not always enough; inconclusive = no clear call, values can overlap the other calls; tested in BHK-21 cells;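 also: 0% = median of neutral control wells and 100% = median of positive control wells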
Active calls of the source: *; ? = inconclusive; / = no result shown; ! = not confirmed by another sample. Rows were chosen to be rich in hits. Some 3.2% of all compounds tested hit in one or more screens of this group.

SMILES	PfHsp90 yeast 2	Cneo AK release	AF4-AF9 inh	S100A4 MyoIIA	rRNA inh HTS	DENV2 CPE rescue
Cc1occc1C(=O)NCc1ccccc1	12	0	/	/	/	/
O=C1CCCC/C=C\C[C@H](CC(=O)N(CCO)Cc2ccccc2)C(=O)NC[C@H](c2ccccc2)O1	3	7	/	-1	-4	130*
C[C@@H]1CN([C@@H](C)CO)C(=O)c2cc(NS(=O)(=O)c3ccccc3)ccc2O[C@@H]1CN(C)Cc1ccncc1	/	39	-6	7	0	4
C[C@@H]1CN([C@@H](C)CO)C(=O)Cc2cc(NC(=O)CCCCCC(=O)Nc3ccccc3N)ccc2O[C@H]1CN(C)Cc1ccc(-c2ccccc2)cc1	/	-1	0	12	/	25*
COc1ccc(/C=C/C(=O)Nc2ccccc2C(=O)O)cc1	37	-2	0	-2	-36*	-4
CN(CC(=O)Nc1ccc(F)c(F)c1F)c1ncnc2sccc12	0	/	-2	3	-7	31*
C[C@H](CO)N1C[C@H](C)[C@H](CN(C)C(=O)Nc2ccc3c(c2)OCO3)Oc2ncc(-c3cccnc3)cc2C1=O	/	62	-3	5	0	?
CN1CCN(C(=O)C[C@H]2CC[C@H]3[C@H](COc4ccc(NC(=O)C5CCCCC5)cc4C(=O)N3C)O2)CC1	/	-5	-12	0	6	-1
COc1ccccc1S(=O)(=O)N[C@H]1CC[C@@H](CCNC(=O)C2CCC2)O[C@H]1CO	/	-1	-16	-4	0	8
Cc1cccc(NC(=S)NCCSc2ccc(Cl)cc2)c1	22	34	0	4	-37*	2
CCCN1[C@@H]2c3ccc(C4=CCCCC4)c(=O)n3C[C@H]1[C@H](CO)[C@H]2C(=O)N1CCc2ccccc2C1	/	45	2	0	-5	-3
C[C@@H]1CN([C@@H](C)CO)C(=O)Cc2cc(NC(=O)Cc3ccccc3)ccc2O[C@H]1CN(C)C	/	-2	0	11	3	/
CC(=O)N(C)C[C@H]1Oc2cc(-c3cccc(C#N)c3)ccc2S(=O)(=O)N([C@H](C)CO)C[C@H]1C	/	6	-1	3	-2	1
C[C@@H]1CCCCO[C@H](CN(C)Cc2ccc(C(=O)Nc3ccccc3N)cc2)[C@H](C)CN([C@@H](C)CO)C(=O)c2cc(N(C)C)ccc2O1	/	/	/	/	-2	/
CCOC(=O)c1ccc(NC(=O)C2=C(C)Nc3nc(CCCO)nn3C2c2cccc(C)c2)cc1 (configuration not stated)	-8	-3	0	0	-1	73*
CCC(=O)OC1(C)C(=O)C=C2C=C(c3ccc(C#N)cc3)OC=C2C1=O (configuration not stated)	-34	-11	-6	1	-6	-5
CCCC#Cc1ccc2c(c1)[C@@H]1[C@@H](CCN1S(=O)(=O)c1ccccc1C)[C@@H](CO)N2	/	/	0	-6	-5	66*
CC1(c2ccccc2)O[C@@H]2C[C@H]3[C@@H]4CCC5=CC(=O)C=C[C@]5(C)[C@@]4(F)[C@@H](O)C[C@]3(C)[C@]2(C(=O)CO)O1 (some centres not stated)	-16	0	3	0	-22*	-4
C[C@@H]1CN([C@@H](C)CO)C(=O)Cc2cc(NC(=O)Cc3cn(C)c4ccccc34)ccc2O[C@H]1CN(C)Cc1ccc(Oc2ccccc2)cc1	/	0	/	/	3	1
CCCCN1CCN=C1Nc1ccccc1	-2	1	-1	-4	8	-7
C[C@H](CO)N1C[C@H](C)[C@@H](CN(C)C(=O)Nc2ccc(C(F)(F)F)cc2)OCCCC[C@H](C)Oc2ccc(NS(=O)(=O)c3cccs3)cc2C1=O	/	0	-1	-2	-1	94*
CN1OC[C@@H]2CN(Cc3ccccc3)[C@H](c3ccc(N4CCCCC4)cc3)C[C@@H]21	/	-1	28*	-15	-34	1
C[C@H]1CN([C@@H](C)CO)C(=O)Cc2cc(NC(=O)CCCCCC(=O)Nc3ccccc3N)ccc2O[C@H]1CN(C)C(=O)Nc1cccc2ccccc12	/	/	/	-26	3	28*
COc1cc(/C=c2\s/c(=C\C(=O)C(C)(C)C)[nH]c2=O)cc(OC)c1OC	-10	/	6	1	-18*	-5
CCOC(=O)N1CCN(S(=O)(=O)c2ccc3c(c2)CC(C)N3C(C)=O)CC1 (configuration not stated)	5	-6	1	-3	-46*	3
SMILES	PfHsp90 yeast 2	Cneo AK release	AF4-AF9 inh	S100A4 MyoIIA	rRNA inh HTS	DENV2 CPE rescue
COc1ccc(CN(C)C[C@@H]2Oc3ccc(NC(=O)Cc4ccccc4)cc3CC(=O)N([C@@H](C)CO)C[C@H]2C)cc1	/	/	-1	84*	2	0
C[C@@H]1CCCCO[C@@H](CN(C)C(=O)c2ccccc2)[C@H](C)CN([C@H](C)CO)C(=O)c2cc(NS(=O)(=O)c3ccc(F)cc3)ccc2O1	/	-2	1	15	-3	22*
Cc1ccc(S(=O)(=O)Nc2ccc3c(c2)C(=O)N([C@H](C)CO)C[C@@H](C)[C@H](CN(C)C(=O)Nc2c(C)noc2C)O3)cc1	/	-3	0	0	-1	2
Cc1cccc(Nc2nc(N)c([N+](=O)[O-])c(N3CCOCC3)n2)c1	-16	-7	13	-3	-24*	-2
C[C@@H]1CN([C@@H](C)CO)C(=O)c2cc(NC(=O)NC3CCCCC3)ccc2O[C@@H]1CN(C)C	/	-5	-2	3	8	-1
CC(C)NC(=O)N(C)C[C@@H]1Oc2ccc(NC(=O)Cc3cn(C)c4ccccc34)cc2C(=O)N([C@H](C)CO)C[C@@H]1C	/	49	-10	6	-2	-4
CCC(=O)N1CC[C@@H]2[C@H](CO)Nc3ccc(-c4cccc(C#N)c4)cc3[C@@H]21	/	-1	/	/	4	137*
COc1cccc(-c2ccc3c(c2)O[C@H](CN(C)Cc2cncnc2)[C@H](C)CN([C@@H](C)CO)S3(=O)=O)c1	/	-1	1	15	-3	28*
C[C@@H]1CCCCO[C@@H](CN(C)Cc2ccc(C(F)(F)F)cc2)[C@@H](C)CN([C@H](C)CO)C(=O)c2cc(NC(=O)C3CCCCC3)ccc2O1	/	-3	/	/	4	31*
CCS(=O)(=O)Nc1ccc2c(c1)C(=O)N(C)C[C@H](OC)[C@@H](C)CN(C(=O)C1CC1)[C@H](C)CO2	/	4	0	9	3	-2
CN(C)C(=O)c1cccc(-c2ccccc2[C@@H]2[C@@H](C#N)N(C(=O)C3CC3)[C@@H]2CO)c1	/	/	1	0	6	46*
CO[C@H]1CN(C)C(=O)c2cc(NC(=O)Nc3cccc(F)c3)ccc2OC[C@H](C)N(C)C[C@@H]1C	/	4	5	27	-2	1
C[C@@H]1CCCCO[C@H](CN(C)Cc2ccccc2)[C@H](C)CN([C@H](C)CO)C(=O)c2cc(NC(=O)CCC(F)(F)F)ccc2O1	/	-6	0	-2	0	37*
CO[C@@H]1CN(C)C(=O)c2cc(NC(=O)C3CCCCC3)ccc2OC[C@@H](C)N(C)C[C@H]1C	/	-3	-2	-13	0	-1
Nc1c(O)ccc2c1C(=O)c1ccccc1C2=O	/	/	20	-17	-56*	18
O=C(CN1C2CCCC1CC(NC(=O)c1ccco1)C2)Nc1ccccc1C(F)(F)F (configuration not stated)	-86	-5	/	/	/	/
CC(=O)N[C@H]1C=C[C@H](CC(=O)NCc2ccc(Cl)cc2)O[C@@H]1CO	/	0	-1	0	2	-7
